In PMC5420486 (Clinical cancer research : an official journal of the …, 2016):
Entries after “also recorded” stand apart in the source; their conditions may differ.

Assays:
[1] = Plasma pharmacokinetics, noncompartmental analysis; type: in vivo, human; settings: for Tmax: human, plasma, oral
Outline: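 Patients were dosed orally once daily. Blood was drawn within 60 minutes predose and at 1, 2, 3, 4, 6, 8 and 24 h post dose on days 1 and 15, in both escalation and expansion cohorts. Cmax, Tmax, AUC0-24, AUC0-∞, T1/2, C24 and CL/F were derived from plasma test compound concentrations by noncompartmental analysis.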

[2] = test system: patients with other solid tumors; settings: other tumor types, predominantly non-Asian populations; cited from earlier work
[3] = test system: Asian patients with advanced HCC; test: Phase I dose-escalation, standard 3+3 design; type: in vivo
[4] = test system: patients with advanced HCC; test: Safety assessment: adverse events graded by CTCAE v3.0; type: in vivo, human; settings: for Diarrhoea: treatment-related AE
[5] = test system: advanced hepatocellular carcinoma (HCC) patients; test: Anti-tumor activity and survival; type: in vivo, human
[6] = test system: advanced HCC patients; test: Pharmacogenomic and exploratory biomarker subgroup analyses of TTP; type: in vivo, human; settings: 30 mg QD
Outline: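 Advanced HCC patients took oral test compound once daily. For genotyping, venous blood DNA was typed at 20 SNPs in 14 candidate genes by Sanger sequencing or TaqMan assays. Circulating markers, including IL6, were measured by Searchlight at baseline (day 1). TTP ran from drug start to documented progression or death. Genotype was tested by time-to-event models with score (log-rank) test, unadjusted. Biomarkers were tested by proportional hazards regression, univariate and covariate-adjusted.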

[7] = test system: Asia-Pacific patients with HCC; settings: cited from earlier work
[8] = 30 mg QD, RECIST population (n=38)
[9] = 30 mg QD, mRECIST population (n=35)

COc1cc2c(Oc3ccc(NC(=O)C4(C(=O)Nc5ccc(F)cc5)CC4)cc3F)ccnc2cc1OCCCN1CCOCC1 [foretinib]
dose-proportionality assessment ([1]; 30 to 45 mg, day 15): dose proportionality was not achieved | oral clearance (CL/F), 45-mg dose compared with 30-mg dose ([1]; day 15, N=6, interpret with caution): 50 % higher | Tmax [1]: 3 to 3.5 h | Tmax ([1]; 30 mg): 3 h | previously reported MTD [2]: 60 mg QD | maximum tolerated dose (MTD) ([3]; Asian patients with advanced HCC, oral, first-line): 30 mg QD | dose-limiting toxicities (DLTs) ([3]; in vivo): no DLTs | fatal events ([4]; 30 mg): three | relation of fatal events to study treatment ([4]; 30 mg): none of these events were considered related to study treatment | dose reductions due to an AE ([4]; 30 mg QD): no patients; also recorded: no dose reductions | Abdominal pain ([4]; 30 mg QD, N=39, all patients): 5 (12·8) n (%) | Cough ([4]; 30 mg QD, N=39, all patients): 6 (15·4) n (%) | Hypoalbuminaemia ([4]; 30 mg QD, N=39, all patients): 7 (17·9) n (%) | Insomnia ([4]; 30 mg QD, N=39, all patients): 6 (15·4) n (%) | Diarrhoea ([4]; 30 mg QD, N=39, all patients): 6 (15·4) n (%) | Abdominal pain ([4]; 30 mg QD, N=39, grade 3): 3 (7·7) n (%) | Cough ([4]; 30 mg QD, N=39, grade 3): 0 n (%) | Hypoalbuminaemia ([4]; 30 mg QD, N=39, grade 3): 5 (12.8) n (%) | Insomnia ([4]; 30 mg QD, N=39, grade 3): 1 (2.6) n (%) | Diarrhoea ([4]; 30 mg QD, N=39, grade 3): 0 n (%) | Abdominal pain ([4]; 30 mg QD, N=39, grade 4): 0 n (%) | Cough ([4]; 30 mg QD, N=39, grade 4): 0 n (%) | Hypoalbuminaemia ([4]; 30 mg QD, N=39, grade 4): 0 n (%) | Insomnia ([4]; 30 mg QD, N=39, grade 4): 0 n (%) | Oedema peripheral ([4]; 30 mg QD, N=39, grade 4): 1 (2.6) n (%) | Diarrhoea ([4]; 30 mg QD, N=39, grade 4): 0 n (%) | median time to progression (TTP) ([5]; 30 mg QD): 4.2 months | Disease stabilization rate [5, 8]: 24 (63·2) n (%) | Objective response rate [5, 8]: 3 (7·9) n (%) | Patients achieving best overall response: Complete response [5, 8]: 0 n (%) | Patients achieving best overall response: Disease progression [5, 8]: 14 (36.8) n (%) | Patients achieving best overall response: Partial response [5, 8]: 3 (7.9) n (%) | Patients achieving best overall response: Stable disease [5, 8]: 21 (55.3) n (%) | median overall survival (OS) ([5]; 30 mg QD, all enrolled patients treated at the MTD (N=39), Kaplan-Meier): 15.7 months | Disease stabilization rate ([5]; 30 mg QD, mRECIST): 82.9% | median duration of response ([5]; 30 mg QD, mRECIST): 7.6 months | Disease stabilization rate [5, 9]: 29 (82·9) n (%) | Objective response rate [5, 9]: 8 (22·9) n (%) | Patients achieving best overall response: Complete response [5, 9]: 0 n (%) | Patients achieving best overall response: Disease progression [5, 9]: 6 (17·1) n (%) | Patients achieving best overall response: Partial response [5, 9]: 8 (22·9) n (%) | Patients achieving best overall response: Stable disease [5, 9]: 21 (60·0) n (%) | objective response rate (ORR) ([5]; 30 mg QD, mRECIST, 35 evaluable patients): 22.9% | Patients achieving ≥50% reduction from baseline AFP ([5]; 30 mg QD, patients with baseline AFP ≥200 ng/mL (n=15), mRECIST population): 7 (46·7) n (%) | patients with a 50% decrease from baseline AFP at at least one time point ([5]; 30 mg, baseline AFP ≥ 200 ng/mL): 46.7% | patients achieving a PR ([5]; 30 mg, mRECIST): eight | median TTP ([6]; one or no copy of NR1I3/CAR CAT haplotype): ≈ 6 months | median TTP ([6]; two copies of NR1I3/CAR CAT haplotype): ≈ 2 months

CNC(=O)c1cc(Oc2ccc(NC(=O)Nc3ccc(Cl)c(C(F)(F)F)c3)cc2)ccn1 [sorafenib]
patients requiring dose reduction ([7]; Asia-Pacific patients with HCC): 30.9% | median OS ([7]; pivotal Asia-Pacific sorafenib study): 6.5 months
